Data as given in ChEMBL document CHEMBL1154089, “Novel N-(3-carboxyl-9-benzyl-beta-carboline-1-yl)ethylamino acids: synthesis, anti-tumor evaluation, intercalating determination, 3D QSAR analysis and docking investigation” (Eur J Med Chem, 2009).

Assays:
Mus musculus [1] = assay: Toxicity in ICR mouse assessed as tremor at > 500 mg/kg, ip after 7 days; type: organism-based; design: dose 500 mg/kg, route intraperitoneal; settings: in vivo, 168 h
How it was run: (§1)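 Mice fasted overnight with free access to water, then given a single i.p. injection of 150, 300 or 500 mg/kg in 0.2 ml of 0.9% saline. Groups of 12 (six male, six female). Animals were watched continuously for up to 7 days for abnormal behaviour (tremor, twitch, jumping, tetanus, supination) or death. They were sacrificed on day 7, and heart, liver and kidneys were checked macroscopically. LD50 was estimated graphically.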

Mus musculus [2] = assay: Toxicity in ICR mouse assessed as liver necropsy at > 500 mg/kg, ip after 7 days; type: organism-based; design: dose 500 mg/kg, route intraperitoneal; settings: in vivo, 168 h; how it was run: as §1
Mus musculus [3] = assay: Toxicity in mouse S180 cells xenografted in ICR mouse assessed as increase in body weight at 89 umol/kg, ip administered 24 hrs after tumor implantation once daily for 7 consecutive days measured after 24 hrs last post dose; type: organism-based, CCRF S-180; settings: in vivo
How it was run: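 S180-bearing male ICR mice, n = 12 per group, given 89 µmol/kg i.p. daily in 0.2 ml 0.9% saline for 7 days, starting 24 h after s.c. implantation. Animals weighed daily. Result expressed as body-weight increase from the start of treatment, in g, mean ± SD.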

Mus musculus [4] = assay: Toxicity in ICR mouse assessed as heart necropsy at > 500 mg/kg, ip after 7 days; type: organism-based; design: dose 500 mg/kg, route intraperitoneal; settings: in vivo, 168 h; how it was run: as §1
Mus musculus [5] = assay: Toxicity in mouse S180 cells xenografted in ICR mouse assessed as spleen index at 89 umol/kg, ip administered 24 hrs after tumor implantation once daily for 7 consecutive days measured after 24 hrs last post dose; type: organism-based, CCRF S-180; settings: in vivo
How it was run: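 S180-bearing male ICR mice (n = 12) received 89 µmol/kg i.p. daily in 0.2 ml saline for 7 days. Killed under ether 24 h after the last dose; spleens excised and weighed. Spleen index given as mean ± SD, […] body weight.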

HepG2 = assay: Cytotoxicity against human HepG2 cells after 48 hrs by MTT assay; type: functional, cell-based; settings: HepG2, 48 h
How it was run: (§2)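 Cells grown in DMEM or RPMI-1640 with 10% FBS plus penicillin/streptomycin. Seeded at 5 × 10^4 cells/ml and given 4 h at 37 °C in 5% CO2 before the medium was replaced with compound (0.1–400 µM, DMSO vehicle; vehicle control 1% DMSO). After 48 h, MTT added (final 0.5 mg/ml) for 4 h. Formazan dissolved in DMSO and read at 570 nm. IC50 is the concentration giving 50% growth inhibition.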

[6] = Cytotoxicity against human H1299 cells after 48 hrs by MTT assay; type: functional, cell-based; settings: NCI-H1299, 48 h; how it was run: as §2
HL-60 = assay: Cytotoxicity against human HL60 cells after 48 hrs by MTT assay; type: functional, cell-based; settings: HL-60, 48 h; how it was run: as §2
Mus musculus [7] = assay: Toxicity in ICR mouse assessed as twitch at > 500 mg/kg, ip after 7 days; type: organism-based; design: dose 500 mg/kg, route intraperitoneal; settings: in vivo, 168 h; how it was run: as §1
Mus musculus [8] = assay: Toxicity in ICR mouse assessed as supination at > 500 mg/kg, ip after 7 days; type: organism-based; design: dose 500 mg/kg, route intraperitoneal; settings: in vivo, 168 h; how it was run: as §1
CCRF S-180 [9] = assay: Antitumor activity against mouse S180 cells xenografted in ICR mouse assessed as inhibition of tumor growth at 89 umol/kg, ip administered 24 hrs after tumor implantation once daily for 7 consecutive days measured after 24 hrs last post dose; type: functional; settings: CCRF S-180, ip
How it was run: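 S180 solid tumors in male ICR mice (10–12 weeks), 1 × 10^7 cells s.c. at the right armpit. Mice randomized at 24 h, n = 12 per group, and dosed i.p. daily in 0.2 ml 0.9% saline for 7 days. Tumors weighed 24 h after the final dose. Inhibition (%) = [(A − B)/A] × 100, where A is the mean tumor weight of saline controls and B is the mean of the treated group.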

Mus musculus [10] = assay: Toxicity in ICR mouse assessed as death at > 500 mg/kg, ip after 7 days; type: organism-based; design: dose 500 mg/kg, route intraperitoneal; settings: in vivo, 168 h; how it was run: as §1
CCRF S-180 [11] = assay: Antitumor activity against mouse S180 cells xenografted in ICR mouse assessed as decrease in tumor weight at 89 umol/kg, ip administered 24 hrs after tumor implantation once daily for 7 consecutive days measured after 24 hrs last post dose; type: functional
How it was run: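 Male ICR mice, 10–12 weeks old. Solid tumors from 1 × 10^7 viable S180 ascites cells in 0.2 ml 0.9% saline, injected s.c. at the right armpit. Random allocation at 24 h, 12 per group. Dosed i.p. daily in 0.2 ml 0.9% saline for 7 days. Saline-only negative control; cytarabine 89 µmol/kg positive control. Tumors excised and weighed 24 h after the last dose. ANOVA used for statistics.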

[12] = Cytotoxicity against human MES-SA cells after 48 hrs by MTT assay; type: functional, cell-based; how it was run: as §2
Mus musculus [13] = assay: Toxicity in ICR mouse assessed as kidneys necropsy at > 500 mg/kg, ip after 7 days; type: organism-based, Kidney; design: dose 500 mg/kg, route intraperitoneal; settings: in vivo, 168 h; how it was run: as §1
Mus musculus [14] = assay: Toxicity in ICR mouse assessed as jumping at > 500 mg/kg, ip after 7 days; type: organism-based; design: dose 500 mg/kg, route intraperitoneal; settings: in vivo, 168 h; how it was run: as §1
Mus musculus [15] = assay: Toxicity in ICR mouse assessed as tetanus at > 500 mg/kg, ip after 7 days; type: organism-based; design: dose 500 mg/kg, route intraperitoneal; settings: in vivo, 168 h; how it was run: as §1
HeLa = assay: Cytotoxicity against human HeLa cells after 48 hrs by MTT assay; type: functional, cell-based; how it was run: as §2

SMILES	Activity (Mus musculus [1])	Activity (Mus musculus [2])	Activity (Mus musculus [3])	Activity (Mus musculus [4])	Activity (Mus musculus [5])	IC50 (HepG2)	IC50 [6]	IC50 (HL-60)	Activity (Mus musculus [7])	Activity (Mus musculus [8])	inhibition in vivo at 89 µmol/kg (CCRF S-180 [9])	Activity (Mus musculus [10])	Activity (CCRF S-180 [11])	IC50 [12]	Activity (Mus musculus [13])	Activity (Mus musculus [14])	Activity (Mus musculus [15])	IC50 (HeLa)
O=C(O)CNCCc1nc(C(=O)O)cc2c3ccccc3n(Cc3ccccc3)c12	Non-toxic	Non-toxic	11.34 g	Non-toxic	13.1 mg/g	> 400 µM	75.6 µM	> 400 µM	Non-toxic	Non-toxic	11%	Non-toxic	1.47 g	178 µM	Non-toxic	Non-toxic	Non-toxic	> 400 µM
O=C(O)c1cc2c3ccccc3n(Cc3ccccc3)c2c(CCN2C(=O)CCC2C(=O)O)n1 (stereo not given)			12.24 g		12.2 mg/g	> 400 µM	97.6 µM	112 µM			43%		0.94 g	45.9 µM				> 400 µM
O=C(O)C[C@H](NCCc1nc(C(=O)O)cc2c3ccccc3n(Cc3ccccc3)c12)C(=O)O	Non-toxic	Non-toxic	10.11 g	Non-toxic	13 mg/g	114 µM	69 µM	43.2 µM	Non-toxic	Non-toxic	34.7%	Non-toxic	1.08 g	13 µM	Non-toxic	Non-toxic	Non-toxic	99.3 µM
O=C(O)c1cc2c3ccccc3n(Cc3ccccc3)c2c(CCN[C@@H](Cc2c[nH]cn2)C(=O)O)n1			11.87 g		11.9 mg/g	70.7 µM	20 µM	160 µM			9.7%		1.49 g	14.5 µM				136 µM
CC(C)C[C@H](NCCc1nc(C(=O)O)cc2c3ccccc3n(Cc3ccccc3)c12)C(=O)O			9.04 g		10.9 mg/g	176 µM	69.9 µM	45.2 µM			8.7%		1.51 g	71.2 µM				189 µM
O=C(O)c1cc2c3ccccc3n(Cc3ccccc3)c2c(CCN[C@@H](CO)C(=O)O)n1			11.46 g		10.5 mg/g	174 µM	83.8 µM	23.5 µM			35.3%		1.07 g	136 µM				210 µM
O=C(O)c1cc2c3ccccc3n(Cc3ccccc3)c2c(CCN2CCC[C@H]2C(=O)O)n1			12.07 g		12.1 mg/g	107 µM	75.5 µM	28.4 µM			7.2%		1.53 g	55.2 µM				161 µM
Nc1ccn([C@@H]2O[C@H](CO)[C@@H](O)[C@@H]2O)c(=O)n1 [CYTARABINE]											54.8%		0.74 g					
O=C(O)c1cc2c3ccccc3n(Cc3ccccc3)c2c(CCN[C@@H](Cc2ccc(O)cc2)C(=O)O)n1	Non-toxic	Non-toxic	13.62 g	Non-toxic	13.6 mg/g	127 µM	72.5 µM	24 µM	Non-toxic	Non-toxic	48.6%	Non-toxic	0.85 g	59.3 µM	Non-toxic	Non-toxic	Non-toxic	209 µM
C[C@@H](O)[C@H](NCCc1nc(C(=O)O)cc2c3ccccc3n(Cc3ccccc3)c12)C(=O)O	Non-toxic	Non-toxic	11.37 g	Non-toxic	11.4 mg/g	> 400 µM	86.4 µM	50.4 µM	Non-toxic	Non-toxic	-29.1%	Non-toxic	2.12 g	218 µM	Non-toxic	Non-toxic	Non-toxic	221 µM
CSCC[C@H](NCCc1nc(C(=O)O)cc2c3ccccc3n(Cc3ccccc3)c12)C(=O)O			9.12 g		11.8 mg/g	108 µM	100 µM	182 µM			1.5%		1.63 g	86.4 µM				26.5 µM
O=C(O)c1cc2c3ccccc3n(Cc3ccccc3)c2c(CCN[C@@H](Cc2ccccc2)C(=O)O)n1	Non-toxic	Non-toxic	9.74 g	Non-toxic	14.4 mg/g	114 µM	59.3 µM	31.8 µM	Non-toxic	Non-toxic	5.2%	Non-toxic	1.56 g	11 µM	Non-toxic	Non-toxic	Non-toxic	51.7 µM
CC[C@H](C)[C@H](NCCc1nc(C(=O)O)cc2c3ccccc3n(Cc3ccccc3)c12)C(=O)O	Non-toxic	Non-toxic	13.56 g	Non-toxic	13.6 mg/g	254 µM	69 µM	33.2 µM	Non-toxic	Non-toxic	1.6%	Non-toxic	1.62 g	181 µM	Non-toxic	Non-toxic	Non-toxic	200 µM
CC(C)[C@@H](NCCc1nc(C(=O)O)cc2c3ccccc3n(Cc3ccccc3)c12)C(=O)O			10.23 g		10.2 mg/g	> 400 µM	199 µM	> 400 µM			53.8%		0.76 g	175 µM				290 µM
O=C(O)c1cc2c3ccccc3n(Cc3ccccc3)c2c(CCN[C@@H](Cc2c[nH]c3ccccc23)C(=O)O)n1			11.67 g		11.7 mg/g	107 µM	57.3 µM	102 µM			47.2%		0.85 g	11.7 µM				393 µM
N=C(N)NCCC[C@H](NCCc1nc(C(=O)O)cc2c3ccccc3n(Cc3ccccc3)c12)C(=O)O	Non-toxic	Non-toxic	11.19 g	Non-toxic	12.7 mg/g	161 µM	86.4 µM	40.9 µM	Non-toxic	Non-toxic	37.7%	Non-toxic	1.03 g	68.2 µM	Non-toxic	Non-toxic	Non-toxic	259 µM
